# High-throughput results deposited in PubChem by several laboratories.
# The list is not random: actives were taken first. Their share in the collection is about 2%.
# PLC-gamma1 inh – blocks human PLC-gamma1 enzyme activity; actives 0.84% (n = 370,000); P19174; purified PLC-gamma1, fluorogenic substrate, fluorescence; inhibition, % at 12.2 µM; in the data active = inhibition above about 9.5%
# VIM-2 inhibitor – inhibitors of Pseudomonas aeruginosa VIM-2 metallo-beta-lactamase; purified VIM-2, nitrocefin hydrolysis, epi-absorbance fluorescence; inhibition, % at 5.6 µM; actives 0.89% (n = 290,000); AID 1527;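 active = inhibition above the mean of all tested compounds plus 3 SD, cutoff set per screening run, cut at about 7.5% in these data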;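 note: red hydrolysis product quenches plate fluorescence so inhibitors raise well fluorescence; 0% = enzyme with DMSO and 100% = DMSO without enzyme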
# PLCb3 inh – blocks human PLC-beta3 enzyme activity; Q01970; Purified PLC-beta3, fluorogenic substrate, fluorescence; inhibition, % at 12.2 µM; actives 0.18% (n = 370,000); AID 720704; in the data active = inhibition above about 11%;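 note: 0% = median of compound wells on plate and 100% = full blocker control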
# PvdQ acylase – blocks Pseudomonas aeruginosa PvdQ acylase activity | purified PvdQ acylase, fluorescence plate reader | inhibition, % at 10 µM | actives 0.063% (n = 340,000) | AID 488965; in the data active = inhibition above about 30%, passing the limit was not always enough;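 note: 0% = vehicle neutral wells and 100% = reference inhibitor wells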
# IMP-1 inhibitor – inhibitors of Pseudomonas aeruginosa IMP-1 metallo-beta-lactamase | AID 1556 | inhibition, % at 5.6 µM | purified IMP-1, nitrocefin hydrolysis, epi-absorbance fluorescence | actives 0.45% (n = 290,000);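 active = inhibition above the mean plus 3 SD of all compounds in the same screening run, cut at about 4.5% in these data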;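 note: 0% = IMP-1 with DMSO and 100% = DMSO wells lacking enzyme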
#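 System: purified IMP-1 / Input: IMP-1 dispensed at 0.2 nM / Medium: 50 mM HEPES pH 7.1, 50 µM ZnSO4, 0.05% Brij 35 / Timing: 15 min enzyme–compound preincubation, then 25 min nitrocefin reaction, 25 °C / Technique: plate fluorescence quenching by hydrolysis product, ex 480/em 530 nm / Repeats: singlicate testing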
# VIM-2 confirm – VIM-2 inhibition, confirmation assay | actives 73% (n = 200) | purified VIM-2 enzyme, nitrocefin absorbance | shares compounds with IMP-1 inhibitor | inhibition, % at 5.6 µM; in the data active = inhibition above about 8%;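 note: 0% = enzyme with vehicle and 100% = no enzyme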
# TEM-1 inh 2 – blocks E. coli TEM-1 beta-lactamase, VIM-2 IMP-1 counter-screen; shares compounds with IMP-1 inhibitor; nitrocefin absorbance inhibition; inhibition, % at 5.6 µM; actives 50% (n = 200); in the data active = inhibition above about 0.66%
# Target sequence (P62593 whole entry, looked up): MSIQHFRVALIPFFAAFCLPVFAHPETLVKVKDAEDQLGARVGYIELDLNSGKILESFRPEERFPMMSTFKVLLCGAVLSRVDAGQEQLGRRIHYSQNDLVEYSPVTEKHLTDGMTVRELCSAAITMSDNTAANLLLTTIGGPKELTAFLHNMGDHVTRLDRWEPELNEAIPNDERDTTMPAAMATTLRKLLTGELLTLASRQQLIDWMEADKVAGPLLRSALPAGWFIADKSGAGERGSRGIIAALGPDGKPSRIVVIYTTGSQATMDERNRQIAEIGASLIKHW
# IMP-1 inh conf – confirmation of P. aeruginosa IMP-1 metallo-beta-lactamase inhibitors; shares compounds with IMP-1 inhibitor; purified IMP-1 enzyme, absorbance substrate hydrolysis; inhibition, % at 5.6 µM; actives 60% (n = 200); AID 2189; in the data active = inhibition above about 4.9%;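 note: 0% = enzyme with vehicle and 100% = vehicle without enzyme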
# An asterisk follows results filed as active; i = inactive; x = no result given.
SMILES,PLC-gamma1 inh,VIM-2 inhibitor,PLCb3 inh,PvdQ acylase,IMP-1 inhibitor,VIM-2 confirm,TEM-1 inh 2,IMP-1 inh conf
O=[N+]([O-])c1ccc(N2CCN(CCO)CC2)c2ncccc12,3,-1,-5,-9,-4,x,x,x
O=C(Nc1ccc2oc(-c3ccccc3F)nc2c1)c1ccc([N+](=O)[O-])o1,4,12*,-2,13,41*,8.5*,7.1*,24*
CCC(c1c(C)n(C)n(-c2ccccc2)c1=O)c1c(C)n(C)n(-c2ccccc2)c1=O,2,36*,4,-5,39*,-2,-4,-4
CCC(=O)N1CCc2cc(Br)c(S(=O)(=O)N3CCC(C(=O)NCCCOC(C)C)CC3)cc21,-1,x,3,x,x,x,x,x
C[C@H]1[C@@H](N)CC[C@@]23CCCN2C(=O)CCC[C@@H]13,1,x,0,x,x,x,x,x
O=C(NCn1cnccc1=O)c1ccccc1,1,-3,0,9,-2,x,x,x
CC(=O)c1ccc(C(=O)Nc2sc3c(c2C(N)=O)CCN(Cc2ccccc2)C3)cc1,-47,8.8*,-51,-6,5.5*,5,5.7*,3
CC(C)C[C@H]1COc2cccc(F)c2S(=O)(=O)N1Cc1cn(Cc2ccc(C(F)(F)F)cc2)nn1,1,x,2,x,x,x,x,x
CCC(C(=O)Nc1ccccc1N1CCCC1)c1ccccc1F (stereo unspecified),-2,x,-4,x,x,x,x,x
CN(/N=C/c1ccc(-c2ccc([N+](=O)[O-])cc2)o1)c1ccccc1,-12,26*,-15,-9,30*,17*,27*,16*
COc1cccc2sc3cc(C#CC4(O)CCCCC4)ccc3c(=O)c12,-275,x,-329,-17,x,x,x,x
CCOC(=O)N1C(=O)C[C@](Sc2ccc(OC)cc2)(C(=O)N2CCN(C(C)=O)CC2)[C@H]1c1ccc(OC)cc1,0,x,2,x,x,x,x,x
CC(=O)NC1CCCCN(C)C1=O (stereo unspecified),-2,x,0,x,x,x,x,x
CCN(CC)CCOC(=O)c1ccc(N/C=C(/C#N)c2nc(-c3cc4ccccc4oc3=O)cs2)cc1,-56,42*,-81,-12,13*,52*,-5,11*
Cc1ccc2c(c1)c(/C=C/c1cc[n+](C)cc1)c(C)n2C,-98,26*,-148,-7,8.4*,31*,-2,3
Brc1ccc(-c2csc(N3CCC(c4nn[nH]n4)CC3)n2)cc1,0,x,-4,x,x,x,x,x
Cc1ccc(S(=O)(=O)N2CCC(C(=O)NCCN3CCOCC3)CC2)cc1C,-1,1,-9,-10,-1,x,x,x
CN=C(Nc1ccc(Cl)cc1)c1cccc(C(F)(F)F)c1,1,-3,4,6,-2,x,x,x
O=c1n(Cc2ccc(Cl)cc2)c2sc3c(c2c2ncnn12)CCCC3,-1,-3,2,-10,-2,x,x,x
Cc1ccc(NC(=O)c2[nH]cnc2C(=O)NN)cc1,-8,-2,-13,-10,-2,x,x,x
CCOc1cc2c(cc1/C=C/c1noc(C)c1[N+](=O)[O-])OC(C)C2 (stereo unspecified),-5,17*,-10,-9,13*,20*,30*,18*
Cn1cc(/C=C/c2cc[n+](C)cc2)c2cc(F)ccc21,x,11*,x,8,5.7*,14*,4.7*,7.5*
COCCCn1c(=NC(=O)c2ccccc2)c(C#N)cc2c(=O)n3cccc(C)c3nc21,-136,9.3*,-197,-18,8.5*,18*,32*,11*
CCN(CC)c1ccc2cc(C(=O)NCc3ccc(F)cc3)c(=N)oc2c1,-5,8,-17,-21,21*,17*,26*,13*
CCOC(=O)N1C(=O)c2cc(OC)ccc2S1(=O)=O,2,9.4*,2,-7,38*,3,1.5*,5.3*
O=C(Nc1ccc(Oc2ccc(C(=O)O)c(C(=O)O)c2)cc1)c1cccs1,4,21*,3,-13,5.4*,25*,-3,4
CNc1ccc2c3c(cccc13)C(=O)N(C)C2=O,-468,50*,i,-10,44*,76*,87*,59*
